We go through three compounds from ChEMBL document CHEMBL1772977, “Synthesis and biological evaluation of novel 4-benzylpiperazine ligands for sigma-1 receptor imaging” (Bioorg Med Chem, 2011).

Test [1] has as its target Sigma non-opioid intracellular receptor 1 (Rattus norvegicus, UniProt Q9R0C9). In words: Displacement of (+)-[3H]pentazocine from sigma 1 receptor in rat brain membranes by competitive binding assay. It is filed as cell membranes. Put shortly:
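Sigma-1 competition binding used rat brain membranes as receptor material with (+)-[3H]pentazocine as radioligand. Ki was derived by Cheng–Prusoff from at least three independent experiments, each in triplicate, and is reported as mean ± SD.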

Test [2] is described as follows: Displacement of [3H]ditolylguanidine from sigma 2 receptor in rat liver membrane by competitive binding assay. The class given is cell membranes. The method, boiled down:
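Sigma-2 competition binding used rat liver membranes with [3H]ditolylguanidine as radioligand. 10 µM dextrallorphan was present to mask sigma-1 sites. Ki was derived by Cheng–Prusoff from at least three independent experiments, each in triplicate, and is reported as mean ± SD.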

For orientation: Ki means a measure of affinity in units of concentration, obtained from inhibition or displacement.

Sigma non-opioid intracellular receptor 1, sequence (Q9R0C9 whole entry): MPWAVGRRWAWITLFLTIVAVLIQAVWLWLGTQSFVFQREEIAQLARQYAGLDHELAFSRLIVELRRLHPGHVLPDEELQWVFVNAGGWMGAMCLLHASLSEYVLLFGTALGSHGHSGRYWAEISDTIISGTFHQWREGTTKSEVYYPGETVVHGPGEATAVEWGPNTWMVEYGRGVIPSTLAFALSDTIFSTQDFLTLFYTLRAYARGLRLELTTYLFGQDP

On to `Fc1ccc(CN2CCN(Cc3ccc4c(c3)OCO4)CC2)cc1`, for which the inhibitory constant (Ki) in test [1] came to 0.85 nM; in test [2], 52.2 nM.
The corresponding values for `Brc1ccc(CN2CCN(Cc3ccc4c(c3)OCO4)CC2)cc1` are 0.78 nM and 40.5 nM.
As to `Ic1ccc(CN2CCN(Cc3ccc4c(c3)OCO4)CC2)cc1`, the Ki in test [1] stood at 0.8 nM; in test [2] it was 61.1 nM.
